Laboratory results from ChEMBL document CHEMBL3244323, “[1-Penicillamine,2-leucine]oxytocin. Synthesis and pharmacological and conformational studies of a potent peptide hormone inhibitor” (J Med Chem, 1979).
Where a chain is given by its changes, count along the chain named. Blank lines part the entries; values can stand above or below the molecule they belong to. Activity calls are given as the source filed them. The calls are words filed in the database; no cut-off is given here. *1 amine or outer side, *2 acyl side, *3 side chain or, on linkers, in order; H or OH if unused. Where a SMILES comes first, the peptide text is derived from it. Bridges are numbered along the chain shown (N, C = ends). [ ]: non-standard residue; d: D form. Tyr(3,5-Br2) = N[C@@H](Cc1cc(Br)c(O)c(Br)c1)C(=O)O; X1 = CCC(CC)(CC(=O)[*:1])S[*:2]; X2 = CC(C)(CC(=O)[*:1])S[*:2]; Pen = CC(C)(S)[C@H](N)C(=O)O

Tests used:
[1] = target: T1, Oxytocin receptor (Homo sapiens, UniProt P30559); assay: Antagonist activity at oxytocin receptor (unknown origin) assessed as inhibition of agonist-induced oxytocic response; conditions: read-out: pA2 (converted)
T1 sequence (P30559 whole entry): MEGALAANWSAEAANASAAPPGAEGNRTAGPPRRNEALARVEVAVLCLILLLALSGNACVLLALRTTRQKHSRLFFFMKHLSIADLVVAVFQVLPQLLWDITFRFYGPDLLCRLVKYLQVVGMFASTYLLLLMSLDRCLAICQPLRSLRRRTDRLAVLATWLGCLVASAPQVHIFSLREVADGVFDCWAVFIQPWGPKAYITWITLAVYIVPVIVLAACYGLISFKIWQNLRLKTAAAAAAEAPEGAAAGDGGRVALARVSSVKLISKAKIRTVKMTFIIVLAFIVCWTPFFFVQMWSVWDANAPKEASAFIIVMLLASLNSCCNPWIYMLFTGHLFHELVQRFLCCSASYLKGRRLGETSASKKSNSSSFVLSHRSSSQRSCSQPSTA
Outline: (§1)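 Isolated uteri from rats in natural estrus, suspended in Mg-free van Dyke-Hasting's solution with isotonic contraction recording, bath 30 °C. Antagonism of oxytocin was analysed by the Schild method. pA2 is the negative log of the average molar antagonist concentration that reduces the response to 2x units of oxytocin to the response to x units.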

[2] = target: T2, Oxytocin receptor (Mus musculus) (UniProt P97926); assay: Antagonist activity at oxytocin receptor in mouse mammary gland tissue assessed as inhibition of oxytocin-induced milk ejection by spectrophotometry
T2 sequence (whole entry): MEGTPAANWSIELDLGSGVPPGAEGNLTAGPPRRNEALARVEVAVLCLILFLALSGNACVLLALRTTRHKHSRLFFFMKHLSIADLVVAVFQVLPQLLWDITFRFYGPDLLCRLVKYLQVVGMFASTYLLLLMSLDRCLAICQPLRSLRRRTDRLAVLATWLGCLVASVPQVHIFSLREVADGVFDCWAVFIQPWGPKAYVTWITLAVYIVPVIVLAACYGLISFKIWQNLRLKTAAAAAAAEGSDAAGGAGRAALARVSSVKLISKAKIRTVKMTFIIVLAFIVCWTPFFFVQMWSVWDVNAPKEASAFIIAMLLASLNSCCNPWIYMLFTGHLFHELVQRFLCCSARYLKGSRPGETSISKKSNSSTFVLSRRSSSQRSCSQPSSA
Outline: (§2)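 Mouse mammary gland tissue was incubated in vitro with oxytocin alone, or with oxytocin plus antagonist at up to 10^-5 M. Released milk was measured spectrophotometrically as absorbance. Values are mean ± SE from tissue of four mice.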

[3] = target: T3, Oxytocin receptor (Rattus norvegicus, UniProt P70536); assay: Antagonist activity at oxytocin receptor in rat assessed as inhibition of agonist-induced oxytocic response; conditions: read-out: pA2 (converted); outline: as §1
T3 sequence (P70536 whole entry): T2 sequence (whole entry) with I11V, A23E, L27R, R33Q, A159G, V169A, S245N, L344F, I361V

[4] = target: T4, Oxytocin receptor (Homo sapiens) (UniProt P30559); assay: Agonist activity at oxytocin receptor (unknown origin)
T4 sequence (whole entry): T1 sequence (P30559 whole entry)

[5] = target: T5, Oxytocin receptor (Rattus norvegicus) (UniProt P70536); assay: Antagonist activity at oxytocin receptor in isolated rat uterus assessed as inhibition of oxytocin-induced oxytocic response at 20:1 compound to oxytocin ratio pretreated up to 90 secs prior to oxytocin addition
T5 sequence (whole entry): T2 sequence (whole entry) with I11V, A23E, L27R, R33Q, A159G, V169A, S245N, L344F, I361V

[6] = target: T3, Oxytocin receptor; assay: Antagonist activity at oxytocin receptor in isolated rat uterus assessed as inhibition of oxytocin-induced oxytocic response; conditions: read-out: pA2 (converted); outline: as §1
[7] = target: T5, Oxytocin receptor (Rattus norvegicus); assay: Antagonist activity at oxytocin receptor in isolated rat uterus assessed as inhibition of oxytocin-induced contractions at 0.25 ug/ml dosed at the peak of first contraction measured during 10 mins interval of compound dosing
[8] = target: T2, Oxytocin receptor (Mus musculus); assay: Antagonist activity at oxytocin receptor in mouse mammary gland tissue assessed as inhibition of oxytocin-induced milk ejection at 7.5X10'-6 M by spectrophotometry; outline: as §2
[9] = target: T5, Oxytocin receptor (Rattus norvegicus); assay: Antagonist activity at oxytocin receptor in isolated rat uterus assessed as inhibition of oxytocic response at 0.25 ug/ml added simultaneously with oxytocin
[10] = target: T5, Oxytocin receptor (Rattus norvegicus); assay: Antagonist activity at oxytocin receptor in isolated rat uterus assessed as inhibition of oxytocic response at 0.25 ug/ml pretreated for 30 secs prior to oxytocin addition relative to control
[11] = target: T5, Oxytocin receptor (Rattus norvegicus); assay: Antagonist activity at oxytocin receptor in isolated rat uterus assessed as inhibition of oxytocin-induced oxytocic response at 20:1 compound to oxytocin ratio pretreated for 10 to 20 secs prior to oxytocin addition; conditions: concentration not given here
[12] = target: T5, Oxytocin receptor (Rattus norvegicus); assay: Antagonist activity at oxytocin receptor in isolated rat uterus assessed as incidence of regular phasic contractions of uterus at 0.25 ug/ml
[13] = target: T5, Oxytocin receptor (Rattus norvegicus); assay: Antagonist activity at oxytocin receptor in isolated rat uterus assessed as inhibition of oxytocin-induced oxytocic response at 0.25 ug/ml followed by compound washout
[14] = target: T5, Oxytocin receptor (Rattus norvegicus); assay: Antagonist activity at oxytocin receptor in isolated rat uterus assessed as reduction of subsequent contractions at 0.25 ug/ml measured during 10 mins interval of compound dosing
[15] = target: T5, Oxytocin receptor (Rattus norvegicus); assay: Antagonist activity at oxytocin receptor in isolated rat uterus assessed as inhibition of oxytocin-induced oxytocic response at 20:1 compound to oxytocin ratio followed by compound washout
[16] = target: T2, Oxytocin receptor (Mus musculus); assay: Agonist activity at oxytocin receptor in mouse mammary gland tissue assessed as milk-ejecting activity at 10^-5 M by spectrophotometry
[17] = target: T5, Oxytocin receptor (Rattus norvegicus); assay: Antagonist activity at oxytocin receptor in isolated rat uterus assessed as incidence of regular phasic contractions of uterus at 0.25 ug/ml measured during 6 mins interval of compound dosing

Kb [1]: 138 nM | inhibition [2]: Active
Compound: CC[C@H](C)[C@@H]1NC(=O)[C@H](Cc2ccc(O)cc2)NC(=O)[C@@H](N)C(C)(C)SSC[C@@H](C(=O)N2CCC[C@H]2C(=O)N[C@@H](CC(C)C)C(=O)NCC(N)=O)NC(=O)[C@H](CC(N)=O)NC(=O)[C@H](CCC(N)=O)NC1=O

Kb [3]: 89.1 nM
Compound: CC[C@H](C)[C@@H]1NC(=O)[C@H](Cc2cc(Br)c(O)c(Br)c2)NC(=O)CCSSC[C@@H](C(=O)N2CCC[C@H]2C(=O)N[C@@H](CC(C)C)C(=O)NCC(N)=O)NC(=O)[C@H](CC(N)=O)NC(=O)[C@H](CCC(N)=O)NC1=O

Activity [4]: 0.5 U/mg
Compound: CC[C@H](C)[C@@H]1NC(=O)[C@H](CC(C)C)NC(=O)[C@@H](N)CSSC[C@@H](C(=O)N2CCC[C@H]2C(=O)N[C@@H](CC(C)C)C(=O)NCC(N)=O)NC(=O)[C@H](CC(N)=O)NC(=O)[C@H](CCC(N)=O)NC1=O (H-CLIQNCPLG-NH2; disulfide 1-6)

inhibition [5]: Active | Kb [6]: 72.4 nM | inhibition [7]: Active | inhibition [8]: Active | inhibition [9]: inactive | inhibition [10]: 60% | inhibition [11]: 50% | inhibition [13]: inactive | Activity [14]: Active | inhibition [15]: inactive | Activity [16]: inactive
Compound: CC[C@H](C)[C@@H]1NC(=O)[C@H](CC(C)C)NC(=O)[C@@H](N)C(C)(C)SSC[C@@H](C(=O)N2CCC[C@H]2C(=O)N[C@@H](CC(C)C)C(=O)NCC(N)=O)NC(=O)[C@H](CC(N)=O)NC(=O)[C@H](CCC(N)=O)NC1=O (H-[Pen]LIQNCPLG-NH2; disulfide 1-6)
Activity [12]: inactive | inhibition [17]: inactive

Kb [1]: 170 nM
Compound: CC[C@H](C)[C@@H]1NC(=O)[C@H](Cc2ccc(O)cc2)NC(=O)[C@@H](N)C(C)(C)SSC[C@@H](C(=O)N2CCC[C@H]2C(=O)N[C@@H](CC(C)C)C(=O)NCC(N)=O)NC(=O)[C@H](CC(N)=O)NC(=O)[C@H](CC(C)C)NC1=O (H-[Pen]YILNCPLG-NH2; disulfide 1-6)

Kb [1]: 95.5 nM
Compound: CC[C@H](C)[C@@H]1NC(=O)[C@H](Cc2ccc(O)cc2)NC(=O)CC(CC)(CC)SSC[C@@H](C(=O)N2CCC[C@H]2C(=O)N[C@@H](CC(C)C)C(=O)NCC(N)=O)NC(=O)[C@H](CC(N)=O)NC(=O)[C@H](CC(C)C)NC1=O (YILNCPLG-NH2; linker N-5 via X1)

Kb [1]: 57.5 nM
Compound: CC[C@H](C)[C@@H]1NC(=O)[C@H](Cc2ccc(O)cc2)NC(=O)CC(CC)(CC)SSC[C@@H](C(=O)N2CCC[C@H]2C(=O)N[C@@H](CC(C)C)C(=O)NCC(N)=O)NC(=O)[C@H](CC(N)=O)NC(=O)[C@H](CCC(N)=O)NC1=O (YIQNCPLG-NH2; linker N-5 via X1)

Kb [1]: 115 nM
Compound: CC[C@H](C)[C@@H]1NC(=O)[C@H](Cc2ccc(O)cc2)NC(=O)CC(C)(C)SSC[C@@H](C(=O)N2CCC[C@H]2C(=O)N[C@@H](CC(C)C)C(=O)NCC(N)=O)NC(=O)[C@H](CC(N)=O)NC(=O)[C@H](CCC(N)=O)NC1=O (YIQNCPLG-NH2; linker N-5 via X2)

Kb [3]: 31.6 nM
Compound: CC[C@H](C)[C@@H]1NC(=O)[C@H](Cc2ccc(O)cc2)NC(=O)CC(C)(C)SSC[C@@H](C(=O)N2CCC[C@H]2C(=O)N[C@@H](CC(C)C)C(=O)NCC(N)=O)NC(=O)[C@H](CC(N)=O)NC(=O)[C@H]([C@@H](C)O)NC1=O (YITNCPLG-NH2; linker N-5 via X2)

Kb [3]: 83.2 nM
Compound: CC[C@H](C)[C@@H]1NC(=O)[C@H](Cc2cc(Br)c(O)c(Br)c2)NC(=O)CC(CC)(CC)SSC[C@@H](C(=O)N2CCC[C@H]2C(=O)N[C@@H](CC(C)C)C(=O)NCC(N)=O)NC(=O)[C@H](CC(N)=O)NC(=O)[C@H](CCC(N)=O)NC1=O ([Tyr(3,5-Br2)]IQNCPLG-NH2; linker N-5 via X1)

Activity [4]: 803 U/mg
Compound: CC[C@H](C)[C@@H]1NC(=O)[C@H](Cc2ccc(O)cc2)NC(=O)CCSSCC(C(=O)N2CCC[C@H]2C(=O)N[C@@H](CC(C)C)C(=O)NCC(N)=O)NC(=O)[C@H](CC(N)=O)NC(=O)[C@H](CCC(N)=O)NC1=O (single isomer, unassigned)
